# T cruzi intra – inhibitors of intracellular Trypanosoma cruzi, primary screen, cell-based, plate reader, single point, set 2; intracellular Trypanosoma cruzi in host cells; activity score (inhibition), % at 5.01 µM; 22,000 tested, 4.9% active; AID 651903, 2012; in the data active = activity score above about 55%; inconclusive = no clear call, values can overlap the other calls;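 note: parasites and compound incubated about four days before reading; 0% = median of neutral control wells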
# INS-1E rescue – protection of INS-1E cells from cytokine death, primary screen, ATP luminescence, single point; INS-1E cytokine-induced death, 48 h; normalised: neutral wells 0, positive control 100; protection from cytokine-induced ATP loss, % at 10 µM; 20,000 tested, 0.1% active;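 active = mean replicate protection from cytokine-induced ATP loss at least 50% and at least 75% of replicates each reaching 50%; inconclusive = meets only one of the two criteria, mean or replicate share; inactive = fails both the mean and replicate share criteria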
#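 Material: INS-1E rat cells; Quantity: 8000 cells/well; Buffer or medium: phenol-red-free RPMI with 5% fetal bovine serum; Probe or stimulus: cytokine cocktail of IFN-γ, TNF-α and IL-1β; Compound dosing: single test concentration per compound, delivered by pin transfer; Incubation: 48 h co-treatment, 10 min post-lysis read; Signal: CellTiter-Glo luminescence.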
# A1 apoptosis 2 – A1 inhibitors via caspase activation, primary screen, cell-based, luminescence, HTS, two replicates. MEF A1-2A-BIM cells, caspase-Glo luminescence, 3 h; percent of clofoctol response, DMSO zero. caspase activation, % (no concentration beside the values). 24,000 tested, under 10 active; in the data active = caspase activation above about 5.9%; inconclusive = no clear call, values can overlap the other calls; inactive = below about 2.2%
#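 Material: A1-2A-BIM-expressing MEF cells. Buffer or medium: RPMI-1640 plus 10% FBS. Incubation: cells settled overnight, compound exposure 3 h at 37 °C, 5% CO2. Signal: Caspase-Glo 3/7 luminescence, 1 h at room temperature.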
# An asterisk follows results filed as active; ? = inconclusive; . = not tested or not shown. This excerpt belongs to a sample that is enriched for hits.
SMILES,T cruzi intra,INS-1E rescue,A1 apoptosis 2
COc1cc(/C=N/NC(=O)c2cccc(C(=O)NO)c2)c(Br)cc1O,-12.4,1.5,1.6
C[C@@H]1CN([C@H](C)CO)C(=O)c2cccc(NC(=O)c3ccc(-c4nccs4)cc3)c2O[C@@H]1CN(C)Cc1ccc(C(=O)Nc2ccccc2N)cc1,80.7*,?,.
C[C@@H]1CN([C@H](C)CO)C(=O)c2cccc(NC(=O)C3CCCCC3)c2O[C@H]1CN(C)Cc1ccc(Oc2ccccc2)cc1,69.1*,-26.7,-1.4
C[C@H](CO)N1C[C@H](C)[C@H](CN(C)Cc2ccccc2)Oc2c(NC(=O)c3ccc(-c4nccs4)cc3)cccc2C1=O,-24.4,-2.8,.
O=C(O)CCCCCC(=O)N/N=C/c1ccc[nH]1,-2.1,9.6,.
CC(C)=CCC[C@H](C)C/C=N/NC(=O)CCCCCC(=O)O,-15.7,0.3,1.6
Cc1ccccc1/C=N/NC(=O)c1ccccn1,-19.8,5.5,-10.7
COc1ccc(NC(=O)Nc2ccc3c(c2)C(=O)N([C@H](C)CO)C[C@H](C)[C@H](CN(C)C(=O)Nc2ccc(C(F)(F)F)cc2)OCCCC[C@@H](C)O3)cc1,54.9,2.4,-0.5
C[C@H](CO)N1C[C@H](C)[C@H](CN(C)Cc2ccc(-c3ccccc3)cc2)Oc2c(NC(=O)C3CC3)cccc2C1=O,-13.2,-24.7,1.7
C[C@@H]1CCCCO[C@H](CN(C)Cc2ccc(C(F)(F)F)cc2)[C@@H](C)CN([C@H](C)CO)C(=O)c2cc(NS(=O)(=O)c3cccs3)ccc2O1,18.1,-8.6,.
C[C@H]1CN([C@@H](C)CO)C(=O)Cc2cc(NC(=O)Nc3ccc4c(c3)OCO4)ccc2O[C@H]1CN(C)Cc1ccccc1,4.9,-5.6,.
C[C@@H]1CN([C@H](C)CO)C(=O)Cc2cc(NC(=O)Nc3ccc(C(F)(F)F)cc3)ccc2O[C@H]1CN(C)C(=O)Nc1ccc(C(F)(F)F)cc1,-15.1,-30.0,-0.4
C[C@@H]1CN([C@H](C)CO)C(=O)c2cc(NC(=O)Nc3ccc4c(c3)OCO4)ccc2O[C@@H]1CN(C)Cc1ccc(Oc2ccccc2)cc1,61.6*,-12.3,.
O=C(CCCCCC(=O)N/N=C/c1cc(Cl)cc(Cl)c1O)NO,.,.,0.7
COc1ccc(S(=O)(=O)N(C)C[C@@H]2Oc3c(NC(=O)c4ccc(-c5nccs5)cc4)cccc3C(=O)N([C@H](C)CO)C[C@@H]2C)cc1,73.7*,-15.6,0.8
COc1ccc(S(=O)(=O)Nc2ccc3c(c2)CC(=O)N([C@@H](C)CO)C[C@H](C)[C@H](CN(C)Cc2ccc(Cl)c(Cl)c2)O3)cc1,73.2*,-21.3,.
C[C@@H]1CN([C@@H](C)CO)C(=O)c2cc(NC(=O)Nc3cccc4ccccc34)ccc2O[C@@H]1CN(C)Cc1ccc(Oc2ccccc2)cc1,56.5*,-57.3,0.4
C[C@@H]1CN([C@@H](C)CO)C(=O)Cc2cc(NC(=O)Nc3ccccc3)ccc2O[C@@H]1CN(C)Cc1ccc(Cl)c(Cl)c1,68.3*,-50.1,.
C[C@H]1CN([C@@H](C)CO)C(=O)c2cccc(NC(=O)c3nc4ccccc4s3)c2O[C@@H]1CN(C)C(=O)Nc1ccc(C(F)(F)F)cc1,74.5*,-11.9,.
C[C@H]1CN([C@@H](C)CO)C(=O)c2cccc(NC(=O)c3nc4ccccc4s3)c2O[C@H]1CN(C)S(=O)(=O)c1ccccc1,76.7*,-39.2,.
C[C@@H]1CCCCO[C@@H](CN(C)Cc2ccc3c(c2)OCO3)[C@@H](C)CN([C@H](C)CO)C(=O)c2cc(NC(=O)Nc3ccc(C(F)(F)F)cc3)ccc2O1,65.2*,-16.2,.
O=C(CCCCCCC(=O)N/N=C/c1ccc(CO)o1)NO,-3.1,51.6*,.
O=C(NO)c1cccc(C(=O)N/N=C/c2ccc(B(O)O)cc2)c1,-15.9,-13.8,-2.6
C[C@@H]1CN([C@@H](C)CO)C(=O)Cc2cc(NS(=O)(=O)c3cccs3)ccc2O[C@H]1CN(C)S(=O)(=O)c1ccc(Cl)cc1,.,.,0.3
O=C(O)c1cccc(/C=N/NC(=O)c2ccc(C(=O)NO)cc2)c1,-6.6,11.0,-0.3
SMILES,T cruzi intra,INS-1E rescue,A1 apoptosis 2
C[C@H]1CN([C@@H](C)CO)C(=O)c2cc(N(C)C)ccc2O[C@H]1CN(C)Cc1ccc(-c2ccccc2)cc1,35.4,-2.2,.
C[C@H]1CCCCO[C@H](CN(C)Cc2ccc3c(c2)OCO3)[C@@H](C)CN([C@@H](C)CO)C(=O)c2cc(NC(=O)Nc3ccc4c(c3)OCO4)ccc2O1,.,.,0.8
C[C@H](CO)N1C[C@H](C)[C@H](CN(C)C(=O)NC2CCCCC2)Oc2c(NC(=O)c3cnccn3)cccc2C1=O,1.7,9.2,0.2
C[C@H]1CN([C@@H](C)CO)C(=O)Cc2cc(NC(=O)Nc3ccc(C(F)(F)F)cc3)ccc2O[C@H]1CN(C)Cc1ccc(Oc2ccccc2)cc1,4.4,-18.8,-1.3
Cc1ccsc1/C=N/NC(=O)CCCCCCC(=O)O,-4.8,4.5,2.1
C[C@@H]1CN([C@@H](C)CO)C(=O)c2cccc(NC(=O)CCCCCC(=O)Nc3ccccc3N)c2O[C@@H]1CN(C)Cc1ccccc1,19.3,23.8,.
COc1ccc(S(=O)(=O)Nc2cccc3c2O[C@H](CN(C)C(=O)Nc2ccc(F)cc2)[C@@H](C)CN([C@H](C)CO)C3=O)cc1,5.6,-1.8,.
C[C@@H]1CN([C@H](C)CO)C(=O)Cc2cc(NS(=O)(=O)c3cccs3)ccc2O[C@@H]1CN(C)S(=O)(=O)c1ccc(Cl)cc1,71.5*,3.6,-1.2
C[C@@H]1CN([C@@H](C)CO)C(=O)c2cccc(NC(=O)c3ccncc3)c2O[C@@H]1CN(C)Cc1ccc2c(c1)OCO2,-1.2,3.2,1.8
O=C(CCCCCCC(=O)Nc1ccccc1O)N/N=C/[C@H](O)[C@@H](O)[C@H](O[C@@H]1O[C@H](CO)[C@H](O)[C@H](O)[C@H]1O)[C@H](O)CO,1.0,-14.4,.
Cc1noc(C)c1S(=O)(=O)Nc1ccc2c(c1)CC(=O)N([C@@H](C)CO)C[C@H](C)[C@H](CN(C)Cc1ccc(Cl)c(Cl)c1)O2,54.6,-25.4,.
CC(C)(C)OC(=O)Nc1cccc(/C=N/NC(=O)CCCCCCC(=O)Nc2ccccc2O)c1,26.6,-2.5,-0.5
O=C(CCCCC(=O)N/N=C/c1ccc(CO)o1)NO,-7.4,-0.4,-0.1
C[C@@H]1CCCCO[C@@H](CN(C)C(=O)c2ccncc2)[C@H](C)CN([C@H](C)CO)C(=O)c2cc(NC(=O)c3ccccc3)ccc2O1,.,.,-0.5
C[C@@H]1CCCCO[C@H](CN(C)Cc2ccc(Cl)c(Cl)c2)[C@H](C)CN([C@@H](C)CO)C(=O)c2cc(NC(=O)Nc3ccc(C(F)(F)F)cc3)ccc2O1,.,.,-0.7
C[C@@H]1CN([C@@H](C)CO)C(=O)c2cccc(NC(=O)c3cnccn3)c2O[C@@H]1CN(C)Cc1ccc(Oc2ccccc2)cc1,0.9,-28.2,-0.2
COc1ccc(S(=O)(=O)N(C)C[C@H]2Oc3ccc(NS(=O)(=O)c4ccc(C)cc4)cc3CC(=O)N([C@@H](C)CO)C[C@H]2C)cc1,53.1,0.0,.
O=C(CCCCC(=O)N/N=C/c1ccco1)NO,-2.0,13.8,-0.4
Cc1cccc(CN(C)C[C@@H]2Oc3ncc(-c4cccc(F)c4)cc3C(=O)N([C@H](C)CO)C[C@@H]2C)c1,40.0,.,1.7
C[C@@H]1CN([C@@H](C)CO)C(=O)c2cc(NC(=O)Nc3ccc4c(c3)OCO4)ccc2O[C@@H]1CN(C)Cc1ccc(C(F)(F)F)cc1,68.0*,.,-1.7
C[C@H]1CN([C@@H](C)CO)C(=O)c2cccc(NS(=O)(=O)c3cccs3)c2O[C@H]1CN(C)Cc1ccc2c(c1)OCO2,-13.6,-2.6,-0.1
